According to ChEMBL document CHEMBL2086239, “Synthesis and biological evaluation of combretastatin-amidobenzothiazole conjugates as potential anticancer agents” (Eur J Med Chem, 2012):
Calls of active or inactive are those of the source. The rule behind the calls is not given here.

How the values were obtained:
Type in all cases: functional
786-0 = assay: Growth inhibition of human 786-0 cells after 48 hrs by SRB assay; conditions: 786-0, 48 h
Method in brief: (§1)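 NCI 60-cell-line screen: after preliminary screening, tested at five dose concentrations on 59 human tumour lines covering leukemia, lung, colon, CNS, melanoma, ovarian, renal, prostate and breast.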

HEp-2 = assay: Cytotoxicity against human Hep2 cells after 48 hrs assessed as inhibition of cell growth at 10 uM after 48 hrs by SRB assay relative to control; conditions: for inhibition of growth at 10 µM: HEp-2, 48 h, read-out: GI
Method in brief: (§2)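 SRB protein assay in DMEM with 10% FBS at 37 °C, 5% CO2, 100% relative humidity. Cells seeded in 96-well plates, incubated 24 h, then exposed to drug at 10 µM for 48 h and processed per standard protocol. Absorbance read at 560 nm; growth percentage calculated for test wells relative to control wells.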

UO-31 = assay: Growth inhibition of human UO31 cells after 48 hrs by SRB assay; conditions: UO-31, 48 h
Method in brief: (§3)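 NCI 60-cell-line panel, five-dose testing after preliminary screen; sulforhodamine B protein assay in DMEM with 10% FBS, 37 °C, 5% CO2, 100% humidity. Cells seeded and incubated 24 h before compound addition, then exposed 48 h. Absorbance read at 560 nm; growth percentage relative to control wells; GI50 taken as concentration giving 50% growth inhibition.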

OVCAR-5 = assay: Growth inhibition of human OVCAR5 cells after 48 hrs by SRB assay; conditions: OVCAR-5, 48 h; method in brief: as §1
KM12 = assay: Growth inhibition of human KM12 cells after 48 hrs by SRB assay; conditions: KM12, 48 h; method in brief: as §1
SK-MEL-5 = assay: Growth inhibition of human SK-MEL-5 cells after 48 hrs by SRB assay; conditions: SK-MEL-5, 48 h; method in brief: as §3
HCT-15 = assay: Growth inhibition of human HCT15 cells after 48 hrs by SRB assay; conditions: HCT-15, 48 h; method in brief: as §1
SK-MEL-2 = assay: Growth inhibition of human SK-MEL-2 cells after 48 hrs by SRB assay; conditions: SK-MEL-2, 48 h; method in brief: as §3
ACHN = assay: Growth inhibition of human ACHN cells after 48 hrs by SRB assay; method in brief: as §1
SW-620 = assay: Growth inhibition of human SW620 cells after 48 hrs by SRB assay; conditions: SW-620, 48 h; method in brief: as §3
MDA-MB-468 = assay: Growth inhibition of human MDA-MB-468 cells after 48 hrs by SRB assay; method in brief: as §1
NCI-H23 = assay: Growth inhibition of human NCI-H23 cells after 48 hrs by SRB assay; conditions: NCI-H23, 48 h; method in brief: as §1
OVCAR-3 = assay: Growth inhibition of human OVCAR3 cells after 48 hrs by SRB assay; conditions: OVCAR-3, 48 h; method in brief: as §1
M14 = assay: Growth inhibition of human M14 cells after 48 hrs by SRB assay; conditions: M14, 48 h; method in brief: as §1
HCC 2998 = assay: Growth inhibition of human HCC2998 cells after 48 hrs by SRB assay; conditions: HCC 2998, 48 h; method in brief: as §1
LOX IMVI = assay: Growth inhibition of human LOXIMVI cells after 48 hrs by SRB assay; method in brief: as §1
SNB-75 = assay: Growth inhibition of human SNB75 cells after 48 hrs by SRB assay; conditions: SNB-75, 48 h; method in brief: as §3
NCI/ADR-RES = assay: Growth inhibition of human NCI/ADR-RES cells after 48 hrs by SRB assay; method in brief: as §1
NCI-H460 = assay: Growth inhibition of human NCI-H460 cells after 48 hrs by SRB assay; conditions: NCI-H460, 48 h; method in brief: as §1
MDA-MB-435 = assay: Growth inhibition of human MDA-MB-435 cells after 48 hrs by SRB assay; conditions: MDA-MB-435, 48 h; method in brief: as §1
IGROV-1 = assay: Growth inhibition of human IGROV1 cells after 48 hrs by SRB assay; conditions: IGROV-1, 48 h; method in brief: as §1
CAKI-1 = assay: Growth inhibition of human Caki1 cells after 48 hrs by SRB assay; conditions: CAKI-1, 48 h; method in brief: as §1
MOLT-4 = assay: Growth inhibition of human MOLT4 cells after 48 hrs by SRB assay; conditions: MOLT-4, 48 h; method in brief: as §1
NCI-H522 = assay: Growth inhibition of human NCI-H522 cells after 48 hrs by SRB assay; conditions: NCI-H522, 48 h; method in brief: as §1
MCF7 [1] = assay: Cell cycle arrest in human MCF7 cells assessed as accumulation at S phase at 4 uM after 24 hrs by FACS analysis (reference value: 6.79%)
SNB-19 = assay: Growth inhibition of human SNB19 cells after 48 hrs by SRB assay; conditions: SNB-19, 48 h; method in brief: as §3
SR = assay: Growth inhibition of human SR cells after 48 hrs by SRB assay; method in brief: as §3
COLO 205 = assay: Cytotoxicity against human COLO205 cells after 48 hrs assessed as inhibition of cell growth at 10 uM after 48 hrs by SRB assay relative to control; conditions: COLO 205, 48 h, read-out: GI; method in brief: as §2
RXF 393 = assay: Growth inhibition of human RXF393 cells after 48 hrs by SRB assay; conditions: RXF 393, 48 h; method in brief: as §1
MCF7 [2] = assay: Cytotoxicity against human MCF7 cells after 48 hrs assessed as inhibition of cell growth at 10 uM after 48 hrs by SRB assay relative to control; conditions: MCF7, 48 h, read-out: GI; method in brief: as §2
HT-29 = assay: Growth inhibition of human HT-29 cells after 48 hrs by SRB assay; conditions: HT-29, 48 h; method in brief: as §1
MCF7 [3] = assay: Growth inhibition of human MCF7 cells after 48 hrs by SRB assay; conditions: MCF7, 48 h; method in brief: as §1
UACC-257 = assay: Growth inhibition of human UACC257 cells after 48 hrs by SRB assay; conditions: UACC-257, 48 h; method in brief: as §3
SN12C = assay: Growth inhibition of human SN12C cells after 48 hrs by SRB assay; method in brief: as §3
PC-3 = assay: Cytotoxicity against human PC3 cells after 48 hrs assessed as inhibition of cell growth at 10 uM after 48 hrs by SRB assay relative to control; conditions: PC-3, 48 h, read-out: GI; method in brief: as §2
THP-1 = assay: Cytotoxicity against human THP1 cells after 48 hrs assessed as inhibition of cell growth at 10 uM after 48 hrs by SRB assay relative to control; conditions: for inhibition of growth at 10 µM: THP-1, 48 h, read-out: GI; method in brief: as §2
A498 = assay: Growth inhibition of human A498 cells after 48 hrs by SRB assay; conditions: A498, 48 h; method in brief: as §1
SK-MEL-28 = assay: Growth inhibition of human SK-MEL-28 cells after 48 hrs by SRB assay; conditions: SK-MEL-28, 48 h; method in brief: as §3
U-251 = assay: Growth inhibition of human U251cells after 48 hrs by SRB assay; conditions: U-251, 48 h; method in brief: as §3
Hs-578T = assay: Growth inhibition of human Hs578T cells after 48 hrs by SRB assay; method in brief: as §1
A549 = assay: Growth inhibition of human A549 cells after 48 hrs by SRB assay; conditions: A549, 48 h; method in brief: as §1
TK-10 = assay: Growth inhibition of human TK10 cells after 48 hrs by SRB assay; conditions: TK-10, 48 h; method in brief: as §3

COc1ccc(/C=C\c2cc(OC)c(OC)c(OC)c2)cc1O [COMBRETASTATIN A4]
GI50 (786-0): 100 nM
inhibition of growth at 10 µM (HEp-2): 64%
GI50 (UO-31): 19 nM
GI50 (OVCAR-5): 100 nM
GI50 (KM12): 5 nM
GI50 (SK-MEL-5): 3 nM
GI50 (HCT-15): 3 nM
GI50 (SK-MEL-2): 3 nM
GI50 (ACHN): 6 nM
GI50 (SW-620): 3 nM
GI50 (MDA-MB-468): inactive
GI50 (NCI-H23): 3 nM
GI50 (OVCAR-3): 1 nM
GI50 (M14): 2 nM
GI50 (HCC 2998): 63 nM
GI50 (LOX IMVI): 3 nM
GI50 (SNB-75): 7 nM
GI50 (NCI/ADR-RES): 1 nM
GI50 (NCI-H460): 7 nM
GI50 (MDA-MB-435): 1 nM
GI50 (IGROV-1): 15 nM
GI50 (CAKI-1): 25 nM
GI50 (MOLT-4): 3 nM
GI50 (NCI-H522): 1 nM
Activity (MCF7 [1]): 14.27%
GI50 (SNB-19): 3 nM
GI50 (SR): 3 nM
inhibition of growth at 10 µM (COLO 205): 63%
GI50 (RXF 393): 2 nM
inhibition of growth at 10 µM (MCF7 [2]): 71%
GI50 (HT-29): 100 nM
GI50 (MCF7 [3]): 5 nM
GI50 (UACC-257): 3 nM
GI50 (SN12C): 6 nM
inhibition of growth at 10 µM (PC-3): 76%
inhibition of growth at 10 µM (THP-1): 87%
GI50 (A498): 6 nM
GI50 (SK-MEL-28): 7 nM
GI50 (U-251): 7 nM
GI50 (Hs-578T): 1 nM
GI50 (A549): 15 nM
GI50 (TK-10): 100 nM

COc1ccc(/C=C\c2cc(OC)c(OC)c(OC)c2)cc1OCC(=O)Nc1nc2ccc(C(F)(F)F)cc2s1
GI50 (786-0): 6960 nM
inhibition of growth at 10 µM (HEp-2): 76%
GI50 (UO-31): 3590 nM
GI50 (OVCAR-5): 5980 nM
GI50 (KM12): 3140 nM
GI50 (SK-MEL-5): 2840 nM
GI50 (HCT-15): 3240 nM
GI50 (SK-MEL-2): 3980 nM
GI50 (ACHN): 4820 nM
GI50 (SW-620): 4650 nM
GI50 (MDA-MB-468; MDA-MB-468, 48 h): 2160 nM
GI50 (NCI-H23): 3900 nM
GI50 (OVCAR-3): 2110 nM
GI50 (M14): 3580 nM
GI50 (HCC 2998): 4230 nM
GI50 (LOX IMVI): 4010 nM
GI50 (SNB-75): 1580 nM
GI50 (NCI/ADR-RES): 2120 nM
GI50 (NCI-H460): 3550 nM
GI50 (MDA-MB-435): 1840 nM
GI50 (IGROV-1): 4480 nM
GI50 (CAKI-1): 3100 nM
GI50 (MOLT-4): 3750 nM
GI50 (NCI-H522): 2890 nM
Activity (MCF7 [1]): 7.15%
GI50 (SNB-19): 5030 nM
GI50 (SR): 3350 nM
inhibition of growth at 10 µM (COLO 205): 25%
GI50 (RXF 393): 2270 nM
inhibition of growth at 10 µM (MCF7 [2]): 62%
GI50 (HT-29): 14900 nM
GI50 (MCF7 [3]): 3160 nM
GI50 (UACC-257): 40000 nM
GI50 (SN12C): 4430 nM
inhibition of growth at 10 µM (PC-3): 42%
inhibition of growth at 10 µM (THP-1): 29%
GI50 (A498): 2810 nM
GI50 (SK-MEL-28): 3000 nM
GI50 (U-251): 3670 nM
GI50 (Hs-578T): 4180 nM
GI50 (A549): 4460 nM
GI50 (TK-10): 7030 nM

COc1ccc(/C=C\c2cc(OC)c(OC)c(OC)c2)cc1OCC(=O)Nc1nc2ccccc2s1
GI50 (786-0): 100 nM
growth inhibition (GI) (HEp-2): inactive
GI50 (UO-31): 580 nM
GI50 (KM12): 58 nM
GI50 (SK-MEL-5): 36 nM
GI50 (HCT-15): 48 nM
GI50 (SK-MEL-2): 180 nM
GI50 (ACHN): 93 nM
GI50 (MDA-MB-468; MDA-MB-468, 48 h): 100 nM
GI50 (NCI-H23): 110 nM
GI50 (OVCAR-3): 43 nM
GI50 (M14): 72 nM
GI50 (HCC 2998): 370 nM
GI50 (LOX IMVI): 67 nM
GI50 (SNB-75): 46 nM
GI50 (NCI/ADR-RES): 33 nM
GI50 (NCI-H460): 52 nM
GI50 (MDA-MB-435): 19 nM
GI50 (IGROV-1): 210 nM
GI50 (CAKI-1): 410 nM
GI50 (MOLT-4): 340 nM
GI50 (NCI-H522): 79 nM
Activity (MCF7 [1]): 27.48%
GI50 (SR): 37 nM
inhibition of growth at 10 µM (COLO 205): 60%
GI50 (RXF 393): 50 nM
inhibition of growth at 10 µM (MCF7 [2]): 72%
GI50 (HT-29): 3160 nM
GI50 (MCF7 [3]): 51 nM
GI50 (UACC-257): 11000 nM
GI50 (SN12C): 370 nM
inhibition of growth at 10 µM (PC-3): 44%
growth inhibition (GI) (THP-1): inactive
GI50 (A498): 360 nM
GI50 (U-251): 48 nM
GI50 (A549): 340 nM
